Assay outcomes deposited in PubChem BioAssay by Sanford-Burnham Center for Chemical Genomics.
FLuc act counter – firefly luciferase counter-screen for stimulation assays. ATPlite luciferase biochemical, luminescence, 10 min; 0 = ATP-free wells, 1 = DMSO control. activation factor at 10 µM. 200,000 tested, under 10 active. AID 1027;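 active = luciferase activation factor, scaled between plate controls, of at least 2 with compound at 10 µM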
Target sequence (P08659 whole entry, looked up): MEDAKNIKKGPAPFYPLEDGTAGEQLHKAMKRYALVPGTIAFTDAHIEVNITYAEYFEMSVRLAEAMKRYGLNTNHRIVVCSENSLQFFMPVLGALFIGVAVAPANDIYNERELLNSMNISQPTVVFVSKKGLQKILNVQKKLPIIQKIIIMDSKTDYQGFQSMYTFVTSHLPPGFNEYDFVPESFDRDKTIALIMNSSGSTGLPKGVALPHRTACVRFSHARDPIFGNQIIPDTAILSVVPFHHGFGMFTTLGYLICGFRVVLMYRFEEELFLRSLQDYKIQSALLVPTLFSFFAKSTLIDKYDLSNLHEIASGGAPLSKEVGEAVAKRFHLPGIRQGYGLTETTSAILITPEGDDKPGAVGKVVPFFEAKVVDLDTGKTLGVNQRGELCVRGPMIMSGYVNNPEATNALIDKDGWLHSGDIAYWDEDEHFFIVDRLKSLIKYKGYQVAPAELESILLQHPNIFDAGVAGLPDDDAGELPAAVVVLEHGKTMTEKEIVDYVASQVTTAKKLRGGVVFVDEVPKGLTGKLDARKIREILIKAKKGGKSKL
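System: Luciferase/luciferin detection reagent, cell-free biochemical luciferase assay | Medium: PBS buffer for ATP | Dosing: Test compounds dosed from 2 mM stocks in 100% DMSO | Timing: 10 min at ambient temperature | Signal: Luminescence measurement of luciferase light output | Evaluation: Luciferase activation, seen as luminescence increase over controls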
PPC-1+TRAIL kill – compounds killing PPC-1 cancer cells with TRAIL present (potentiator screen, no TRAIL-free arm); cell killing (% activity), % at 4 µM or 5 µM; PPC-1 cells + TRAIL, ATPLite viability luminescence; 220,000 compounds, 0.41% hits; AID 1443;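 active = cell killing above 50% in the first pass at 4 µM, then a duplicate retest at 5 µM averaging 50% or more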;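 note: plate controls were cells with TRAIL plus DMSO for no effect and medium-only wells lacking cells for full effect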
beta cell repl – induces beta-cell replication in MIN6 cells | MIN6 cells proliferation, ATPlite luminescence, 48 h; cells starved in 0.2% serum; 100% = growth in 10% serum | proliferation, % at 10 µM | 330,000 compounds, 0.29% hits | AID 2380;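 active = compounds whose signal lies at least 3.5 SD above the mean of all wells on their plate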;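 note: 0% = DMSO-treated cells in low-serum medium and 100% = 10% serum control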
C8 TRAIL sens – sensitizes caspase-8 expressing cells to TRAIL; NB7+C8 cells + TRAIL, ATPlite viability luminescence; 360,000 compounds, 1% hits; AID 624354; inhibition (viability loss, TRAIL sensitization), % at 10 µM;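 active = compounds causing at least 50% loss of cell viability in the single-dose screen, relative to plate controls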
FLuc inhib CS – Photinus pyralis luciferase inhibition counter-screen; inhibition, % at 10 µM; ATPLite firefly luciferase biochemical luminescence, 10 min; 200,000 compounds, 1.5% hits;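 active = inhibition above about 50% when tested at 10 µM, limit read from the data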
hiPSC survival – enhancers of human iPSC single-cell survival | hiPSC single-cell survival, ATPlite luminescence; 100% = ROCK inhibitor wells, 0% = DMSO | survival enhancement, % at 20 µM | 360,000 compounds, 0.044% hits; in the data active = survival enhancement above about 18%;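 note: cells exposed to compounds for 16 hours before the ATP read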
* marks the source's active call; other numbers are inactive results; . = no result shown. This is a sample that favours compounds with a hit; in the whole collection about 1.8% have one here.

SMILES | FLuc act counter | PPC-1+TRAIL kill | beta cell repl | C8 TRAIL sens | FLuc inhib CS | hiPSC survival
CN1Cc2cnnn2-c2ccccc2C1C#N (stereo not given) | . | . | . | -9 | . | 40*
O=C1NC2C(=CC(O)C(O)C2O)c2cc3c(c(O)c21)OCO3 (stereo not given) | . | . | . | 77* | . | -3
CCCCCCCCCCCCCCCC[N+](C)(C)C | . | . | -8 | 85* | . | -3
COC(=O)[C@]12OC[C@]34C([C@@H](O)[C@@H]1O)[C@]1(C)CC(=O)C(O)=C(C)[C@@H]1C[C@H]3OC(=O)[C@H](O)[C@@H]24 (stereo not given in full) | . | 28 | -5 | 39 | . | -2
CCOC(=O)[C@]12Cc3cc(OC)ccc3[C@H]1N(C)C(=O)c1ccccc12 | . | . | . | 14 | . | 0
Cn1c(NN=O)nc2ccccc21 | 0.6 | 39 | -3 | 57* | 44 | -3
CC(=O)OC1CC2(O)C3CCC4CC(O)CCC4(C)C3CCC2(C)C1C1=CC(=O)OC1 (stereo not given) | . | . | . | 66* | . | -2
CN1C2CCC1/C(=C/c1ccccn1)C(=O)/C2=C\c1ccccn1 | 1.1 | 41 | . | 86* | -9 | 34*
S=P(NCCNP(=S)(N1CC1)N1CC1)(N1CC1)N1CC1 | . | . | . | -3 | . | 0
CC(C)(C)n1cc(C(=O)c2ccc3ccccc3c2O)cn1 | 0.3 | 42 | -3 | 50* | 69* | -2
NS(=O)(=O)c1ccc(N=Nc2c(O)[nH]c(=S)[nH]c2=O)cc1 | . | 13 | 0 | -2 | . | 0
CCCCCC[N+](=O)[O-] | . | . | 2 | 5 | . | -2
O=C1Nc2ccccc2C(c2ccccc2)=NC1O (stereo not given) | . | . | -1 | 1 | . | -1
CNC(=O)Oc1ccc(-c2cn3cc(Cl)ccc3n2)cc1 | 0.1 | 55* | -5 | 84* | 93* | -3
CC(C)=CCOc1c2occc2cc2ccc(=O)oc12 | 1 | 18 | 4 | -10 | -4 | -2
COc1ccc(-n2nc(C(=O)NCC(=O)N3CCC4(CC3)OCCO4)c3ccccc3c2=O)c(OC)c1 | . | . | -2 | 55* | . | -1
COC1CCC(OC2CC(C3(C)CCC4(CC(O)C(C)C(C(C)/C=C(\C)C(=O)C(C)CC(C)C(=O)O)O4)O3)OC3(OC(C4OC(O)(CO)C(C)CC4C)CC3C)C2C)OC1C (stereo not given) | . | . | . | 81* | . | -4
CCOC(=O)[C@]12Cc3cc(Cl)ccc3[C@H]1N(C(C)C)C(=O)c1ccccc12 | . | . | . | 71* | . | -2
CCOC(=O)[C@]12Cc3cc(OC)ccc3[C@H]1N(Cc1ccccc1)C(=O)c1cc(OC)ccc12 | . | . | . | 13 | . | -1
COC1=C(C)C(=O)O[C@]12C(=O)C(C)=C1CCCCN3[C@H]([C@@H]4C[C@H](C)C(=O)O4)CC[C@]132 | . | . | 3 | 10 | . | 1
ClCCN(CCCl)c1ccc(-n2cnc3c(Cl)ncnc32)cc1 | . | . | . | 86* | . | -1
COc1ccccc1CN1CCN(Cc2ccc(Cl)cc2)CC1 | 1 | 29 | 0 | 1 | 0 | 1
CC(=O)N1N=C(c2c(O)n(C)c(=O)n(C)c2=O)CC1c1ccccc1 (stereo not given) | . | 14 | -3 | -7 | . | 0
CC(=O)Nc1ccccc1C(=O)OCC(=O)c1ccc2c(c1)OCCO2 | 0.2 | 1 | 0 | -13 | 82* | 0
C=CC(=O)NCNC(=O)C=C | . | . | 4 | 3 | . | 2
CCOc1cc2c(cc1OCC)-n1cccc1C(c1cccc([N+](=O)[O-])c1)NC2 (stereo not given) | . | . | -4 | -9 | . | 0
CC(=O)[C@H]1CCC2C3CC[C@H]4C[C@@H](O)CC[C@]4(C)C3CC[C@@]21C (stereo not given in full) | . | . | -2 | -3 | . | 1
CCOC(=O)[C@]12Cc3c(cc(OC)c(OC)c3OC)[C@H]1N(C(C)C)C(=O)c1cc(OC)ccc12 | . | . | . | 46 | . | -1
C=C1C(=O)OC2CC3(C)OC3C3OC3C3=CC(OC3=O)C12 (stereo not given) | . | . | . | 15 | . | 1
